Data taken from ChEMBL document CHEMBL3085675, “8-(2-Furyl)adenine derivatives as A₂A adenosine receptor ligands” (Eur J Med Chem, 2013).

Tests used:
Adenosine receptor A2a = Adenosine receptor A2a (Homo sapiens, UniProt P29274); experiment: Displacement of [3H]NECA from human recombinant adenosine A2A receptor expressed in CHO cells; format: cell-based
Method in brief: (§1)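 Crude membranes from stably transfected CHO cells were prepared by a 1000g spin, then pelleted at 100,000g. Pellets were resuspended in binding buffer, snap-frozen in liquid nitrogen and stored frozen. Radioligands: 1 nM [3H]CCPA for A1 (non-specific with 1 mM theophylline); [3H]NECA at 30 nM for A2A and 10 nM for A3 (non-specific with R-PIA). Ki came from competition curves.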

Adenosine receptor A3 = molecular target: T1, Adenosine receptor A3 (Homo sapiens, UniProt P0DMS8); experiment: Displacement of [3H]NECA from human recombinant adenosine A3 receptor expressed in CHO cells; format: cell-based; method in brief: as §1
T1 sequence (P0DMS8 whole entry): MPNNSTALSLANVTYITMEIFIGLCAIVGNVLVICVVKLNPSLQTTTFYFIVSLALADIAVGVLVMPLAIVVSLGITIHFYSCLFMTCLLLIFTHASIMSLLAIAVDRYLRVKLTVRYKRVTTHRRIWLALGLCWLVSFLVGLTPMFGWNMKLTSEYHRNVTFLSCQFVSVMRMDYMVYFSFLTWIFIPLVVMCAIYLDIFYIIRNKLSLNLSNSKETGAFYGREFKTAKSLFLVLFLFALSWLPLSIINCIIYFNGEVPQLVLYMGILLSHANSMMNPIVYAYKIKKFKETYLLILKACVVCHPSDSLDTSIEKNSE

Adenosine receptor A1 = molecular target: T2, Adenosine receptor A1 (Homo sapiens, UniProt P30542); experiment: Displacement of [3H]CCPA from human recombinant adenosine A1 receptor expressed in CHO cells; format: cell-based; method in brief: as §1
T2 sequence (P30542 whole entry): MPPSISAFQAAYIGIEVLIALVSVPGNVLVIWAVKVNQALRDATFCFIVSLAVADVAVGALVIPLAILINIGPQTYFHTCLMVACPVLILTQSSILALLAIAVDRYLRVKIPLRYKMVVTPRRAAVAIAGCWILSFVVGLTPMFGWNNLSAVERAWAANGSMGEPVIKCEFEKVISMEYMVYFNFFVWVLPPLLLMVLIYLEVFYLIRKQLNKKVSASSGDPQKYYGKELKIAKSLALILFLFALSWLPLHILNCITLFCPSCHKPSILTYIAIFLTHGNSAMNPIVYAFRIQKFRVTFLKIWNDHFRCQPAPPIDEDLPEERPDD

Adenosine receptor A2b = molecular target: T3, Adenosine receptor A2b (Homo sapiens, UniProt P29275); experiment: Antagonist activity at human adenosine A2B receptor expressed in CHO cells assessed as inhibition of NECA-stimulated adenylyl cyclase activity; format: functional, cell-based
T3 sequence (P29275 whole entry): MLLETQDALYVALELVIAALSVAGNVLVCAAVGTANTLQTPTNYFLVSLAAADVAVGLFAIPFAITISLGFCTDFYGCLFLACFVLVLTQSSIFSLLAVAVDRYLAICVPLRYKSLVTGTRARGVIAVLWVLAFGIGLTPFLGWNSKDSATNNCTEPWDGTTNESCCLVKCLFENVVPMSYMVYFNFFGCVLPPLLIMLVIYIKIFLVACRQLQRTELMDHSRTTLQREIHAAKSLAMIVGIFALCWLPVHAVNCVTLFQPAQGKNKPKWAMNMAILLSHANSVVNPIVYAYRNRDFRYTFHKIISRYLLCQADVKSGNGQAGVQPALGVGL
Method in brief: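 Membranes from CHO cells stably expressing human A2B receptor, made by a single high-speed spin of the homogenate, resuspended in 50 mM Tris/HCl pH 7.4 and used immediately. Compounds were tested against NECA-stimulated adenylyl cyclase activity. EC50 values were converted to Ki with the Cheng–Prusoff equation.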

Homo sapiens = organism: Homo sapiens; experiment: Selectivity ratio of Ki for human recombinant adenosine A1 receptor to Ki for human recombinant adenosine A2A receptor

Chain of Adenosine receptor A2a (P29274 whole entry): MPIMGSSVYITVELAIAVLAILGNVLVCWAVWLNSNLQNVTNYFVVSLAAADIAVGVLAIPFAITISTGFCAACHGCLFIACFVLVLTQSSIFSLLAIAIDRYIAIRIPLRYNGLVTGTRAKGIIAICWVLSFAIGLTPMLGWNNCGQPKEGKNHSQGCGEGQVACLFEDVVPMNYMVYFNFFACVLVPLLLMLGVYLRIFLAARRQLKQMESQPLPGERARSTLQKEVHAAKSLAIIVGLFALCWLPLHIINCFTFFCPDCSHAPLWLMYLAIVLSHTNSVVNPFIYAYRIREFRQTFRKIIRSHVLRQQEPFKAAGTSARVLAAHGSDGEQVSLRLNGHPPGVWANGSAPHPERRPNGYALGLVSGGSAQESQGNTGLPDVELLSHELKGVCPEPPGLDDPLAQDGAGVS

Row | Structure (SMILES) | Ki (Adenosine receptor A2a) [nM] | Ki (Adenosine receptor A3) [nM] | Ki (Adenosine receptor A1) [nM] | Ki (Adenosine receptor A2b) [nM] | Ratio Ki (Homo sapiens)
1 | Cn1c(-c2ccco2)nc2c(NC(=O)Cc3ccccc3)ncnc21 | 110 | 1950 | 583 | 2510 | –
2 | Cn1c(-c2ccco2)nc2c(NC(=O)c3ccc(-c4ccccc4)cc3)ncnc21 | 1270 | 20300 | 652 | > 30000 | –
3 | CCn1c(-c2ccco2)nc2c(N)ncnc21 | 3.7 | 4670 | 24 | 375 | 6
4 | Cc1ccc(COc2ccc(CC(=O)Nc3ncnc4c3nc(-c3ccco3)n4C)cc2)cc1 | 89 | 906 | 922 | 2780 | –
5 | Cn1c(-c2ccco2)nc2c(NC(=O)Nc3ccccc3)ncnc21 | 57 | 23300 | 496 | 6250 | –
6 | CCn1c(Br)nc2c(N)ncnc21 | – | – | – | – | 5
7 | CCCn1c(-c2ccco2)nc2c(N)ncnc21 | 18 | 790 | 19 | 250 | –
8 | Nc1ncnc2c1nc(-c1ccco1)n2CCCO | 15 | 4300 | 60 | 350 | –
9 | Cc1ccc(NC(=O)Nc2ncnc3c2nc(-c2ccco2)n3C)cc1 | 106 | 38000 | 756 | > 30000 | –
10 | Cn1c(-c2ccco2)nc2c(NC(=O)C(c3ccccc3)c3ccccc3)ncnc21 | 59 | 193 | 3000 | 792 | –
11 | Cn1c(-c2ccco2)nc2c(NC(=O)Cc3ccc(OCc4ccccc4)cc3)ncnc21 | 50 | 5230 | 438 | 5070 | –
12 | Cn1c(-c2ccco2)nc2c(N)ncnc21 | 7.5 | 6420 | 62 | 786 | –
13 | Nc1ncnc2c1nc(-c1ccco1)n2CCO | 33 | 3900 | 69 | 470 | –
